Data as given in ChEMBL document CHEMBL1146073, “A pyridazine series of alpha2/alpha3 subtype selective GABA A agonists for the treatment of anxiety” (J Med Chem, 2006).
Activity calls are given as the source filed them. The rule behind the calls is not given here.

What was measured:
[1] = biological target: GABA-A receptor; alpha-5/beta-3/gamma-2 (Homo sapiens) (UniProt P18507+P28472+P31644); experiment: Efficacy against recombinant human GABA-Aalpha5 plus beta-3-gamma-2 expressed in L(tk-) cells by whole cell patch clamp method relative to chlordiazepoxide; format: functional, cell-based
Procedure, shortened: (§1)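 Whole-cell patch clamp on αxβ3γ2 receptors stably expressed in L(tk-) cells, measuring the effect on current evoked by an EC20-equivalent of GABA. Reported relative to full agonist chlordiazepoxide (=1.0), or as direct percent modulation of the EC20 control, with inverse agonism given as percent. Mean of at least four independent experiments.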

[2] = biological target: T1, GABA-A receptor; alpha-3/beta-3/gamma-2 (Homo sapiens, UniProt P18507+P28472+P34903); experiment: Displacement of [3H]Ro-151788 from recombinant human GABA-Aalpha3 receptor plus beta3gamma2; format: protein-complex assay
T1 sequence (P18507 whole entry): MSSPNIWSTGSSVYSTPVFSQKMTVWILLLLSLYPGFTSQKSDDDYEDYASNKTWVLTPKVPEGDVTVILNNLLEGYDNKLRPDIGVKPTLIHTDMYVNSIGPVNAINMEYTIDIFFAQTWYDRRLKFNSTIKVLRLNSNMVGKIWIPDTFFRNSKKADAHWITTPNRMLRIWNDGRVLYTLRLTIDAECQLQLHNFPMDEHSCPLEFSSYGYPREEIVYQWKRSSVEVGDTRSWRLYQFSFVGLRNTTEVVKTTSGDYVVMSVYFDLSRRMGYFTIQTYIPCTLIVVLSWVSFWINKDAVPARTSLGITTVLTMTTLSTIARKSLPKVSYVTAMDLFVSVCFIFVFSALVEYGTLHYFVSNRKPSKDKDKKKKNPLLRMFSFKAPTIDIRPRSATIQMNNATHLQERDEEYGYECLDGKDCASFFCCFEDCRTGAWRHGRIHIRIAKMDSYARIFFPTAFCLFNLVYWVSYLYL
T1 sequence (P28472 whole entry): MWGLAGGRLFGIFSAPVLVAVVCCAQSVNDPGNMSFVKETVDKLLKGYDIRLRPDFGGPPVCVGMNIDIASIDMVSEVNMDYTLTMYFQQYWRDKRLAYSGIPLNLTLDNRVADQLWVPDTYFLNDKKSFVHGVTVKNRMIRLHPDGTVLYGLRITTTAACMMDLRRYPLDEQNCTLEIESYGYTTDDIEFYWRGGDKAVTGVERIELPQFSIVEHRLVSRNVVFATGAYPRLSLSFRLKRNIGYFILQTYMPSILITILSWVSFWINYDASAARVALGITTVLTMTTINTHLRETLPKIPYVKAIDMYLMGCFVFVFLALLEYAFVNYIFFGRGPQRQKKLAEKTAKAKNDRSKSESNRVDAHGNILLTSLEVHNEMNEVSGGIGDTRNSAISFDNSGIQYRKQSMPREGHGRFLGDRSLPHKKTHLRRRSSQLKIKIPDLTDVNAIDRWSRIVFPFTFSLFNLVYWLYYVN
T1 sequence (P34903 whole entry): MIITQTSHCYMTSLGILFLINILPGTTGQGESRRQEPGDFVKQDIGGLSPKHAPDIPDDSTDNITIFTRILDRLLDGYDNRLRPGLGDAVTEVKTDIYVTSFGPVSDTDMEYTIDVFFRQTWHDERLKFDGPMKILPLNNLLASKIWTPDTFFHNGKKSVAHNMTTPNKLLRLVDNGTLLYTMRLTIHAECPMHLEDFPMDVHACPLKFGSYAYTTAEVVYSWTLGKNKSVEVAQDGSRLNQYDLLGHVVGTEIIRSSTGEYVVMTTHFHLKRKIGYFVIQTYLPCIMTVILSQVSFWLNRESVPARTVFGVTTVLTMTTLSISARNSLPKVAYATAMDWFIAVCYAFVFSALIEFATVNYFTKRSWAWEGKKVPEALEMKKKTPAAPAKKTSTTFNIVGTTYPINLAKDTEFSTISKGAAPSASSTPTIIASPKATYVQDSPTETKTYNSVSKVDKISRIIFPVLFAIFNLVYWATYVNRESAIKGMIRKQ
Procedure, shortened: (§2)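 Benzodiazepine-site binding on stably transfected αxβ3γ2 receptors (x = 1, 2, 3 or 5). Inhibition curves run with [3H]Ro15-1788 at roughly twice its Kd. Ki derived by Cheng-Prusoff equation. Mean of three to six determinations.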

[3] = biological target: GABA-A receptor; alpha-1/beta-3/gamma-2 (Homo sapiens) (UniProt P14867+P18507+P28472); experiment: Efficacy against recombinant human GABA-Aalpha1 plus beta-3-gamma-2 expressed in L(tk-) cells by whole cell patch clamp method; format: functional, cell-based; procedure, shortened: as §1
[4] = Plasma clearance in rat; format: ADME, organism-based
Procedure, shortened: (§3)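 Pharmacokinetics from six animals per species: three dosed iv and three dosed po.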

[5] = biological target: T2, GABA-A receptor; alpha-2/beta-3/gamma-2 (Homo sapiens, UniProt P18507+P28472+P47869); experiment: Displacement of [3H]Ro-151788 from recombinant human GABA-Aalpha2 receptor plus beta3gamma2; format: protein-complex assay; procedure, shortened: as §2
T2 sequence (P18507 whole entry): T1 sequence (P18507 whole entry)
T2 sequence (P28472 whole entry): T1 sequence (P28472 whole entry)
T2 sequence (P47869 whole entry): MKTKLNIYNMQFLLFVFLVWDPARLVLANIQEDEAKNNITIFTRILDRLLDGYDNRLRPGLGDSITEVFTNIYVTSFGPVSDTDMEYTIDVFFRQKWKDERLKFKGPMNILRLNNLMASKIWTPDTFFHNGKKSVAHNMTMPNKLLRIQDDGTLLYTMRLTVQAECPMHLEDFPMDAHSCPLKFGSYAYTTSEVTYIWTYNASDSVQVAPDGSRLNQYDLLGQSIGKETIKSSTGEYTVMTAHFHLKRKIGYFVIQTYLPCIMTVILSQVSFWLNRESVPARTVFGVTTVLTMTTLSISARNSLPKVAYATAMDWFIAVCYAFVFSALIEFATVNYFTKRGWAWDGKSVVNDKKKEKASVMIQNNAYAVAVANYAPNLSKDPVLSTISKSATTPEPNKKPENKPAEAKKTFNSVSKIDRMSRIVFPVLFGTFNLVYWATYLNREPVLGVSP

[6] = Half life in dog; format: ADME, organism-based, Canis lupus familiaris; details: in vivo; procedure, shortened: as §3
[7] = Plasma clearance in dog; format: ADME, organism-based, Canis lupus familiaris; procedure, shortened: as §3
[8] = biological target: GABA-A receptor; anion channel (Rattus norvegicus) (UniProt O09028+P15431+P18506+P18508+P19969+P20236+P23574+P23576+P28471+P28473+P30191+P62813+P63079+P63138+Q91ZM7+Q9ES14); experiment: Receptor occupancy in vivo by displacement of [3H]Ro-151788 binding from GABA-A receptor in rat at 1 mg/kg, po; format: functional, organism-based; set-up: dose 1 mg/kg
Procedure, shortened: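 Rat in vivo occupancy measured by [3H]Ro 15-1788 binding after oral dosing. Rats taken as a subgroup after the plus-maze trial, i.e. 30 min post-dose or later. ED50 derived from dose-dependent occupancy. Mean ± SEM, n = 5-10/group.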

[9] = Oral bioavailability in dog; format: ADME, organism-based, Canis lupus familiaris; details: in vivo; procedure, shortened: as §3
[10] = Plasma clearance in Rhesus monkey; format: ADME, organism-based, Macaca mulatta; procedure, shortened: as §3
Rattus norvegicus = experiment: Anxiolytic activity in rat plus-maze assay at 0.3 mg/kg, po; format: functional, organism-based; set-up: dose 0.3 mg/kg
Procedure, shortened: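 Rats given vehicle (0.5% methyl cellulose) or compound orally; chlordiazepoxide 5 mg/kg ip as positive control. Placed on elevated plus maze 30 min after dosing; time on open arms recorded as anxiety index. Significance versus vehicle at p < 0.05; mean ± SEM, n = 16-18/group.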

Row | Efficacy [1] | Ki [2] [nM] | Efficacy [3] [%] | clearance [4] [mL/min/kg] | Ki [5] [nM] | half-life [6] [h] | clearance [7] [mL/min/kg] | Activity [8] [%] | bioavailability [9] [%] | clearance [10] [mL/min/kg] | Compound | Activity (Rattus norvegicus)
1 | 0.01 | 8.5 | -7 | 1.3 | 10.9 | 15 | 3.9 | 71 | 40 |  | Fc1cnc(-c2cc(-c3ccc(F)c(-c4ncc(F)cc4F)c3)cnn2)c(F)c1 | 
2 | 0.4 | 2 | -0.8 | 3 |  |  |  |  |  |  | Fc1cnc(-c2cc(-c3ccc(F)c(-c4ncccc4F)c3)cnn2)c(F)c1 | 
3 | 0.14 | 5 | -9 |  | 4.6 |  |  |  |  |  | Fc1cnc(-c2cc(-c3cnnc(-c4c(F)cc(F)cc4F)c3)ccc2F)c(F)c1 | 
4 |  | 6.3 | -3 | 59 |  | 3.9 | 17 |  | 72 | 6 | Fc1cnc(-c2cc(-c3cnnc(-c4c(F)cncc4F)c3)ccc2F)c(F)c1 | Active
